Active and inactive are the calls of the source. The calls are words filed in the database; no cut-off is given here. Square brackets hold non-standard residues; d marks the D form. Peptide text beside a SMILES is read from it. Hyp = O=C(O)[C@@H]1C[C@@H](O)CN1; Ahx = NCCCCCC(=O)O

The source of these data is ChEMBL document CHEMBL5543129, “Peptide Inhibitor Targeting the Extraterminal Domain in BRD4 Potently Suppresses Breast Cancer Both In Vitro and In Vivo” (J Med Chem, 2024).

Series [1] in a line: Toxicity in BALB/c mouse xenografted with human MCF7 cells assessed as change in heart at 12.5 mg/kg, ip administered every 2 days in presence of 12.5 mg/kg JMJD6 inhibitor. Format: organism-based. The following applies: in vivo, 48 h. The procedure, abridged:
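Female BALB/c nude mice carried MCF7 xenografts (5 × 10^6 cells sc, E2 10–2 M brushed every 2 days) and were randomized at about 50 mm3. Peptide was given at 12.5 mg/kg ip every 2 days, and iJMJD6 (DMSO/PBS 1:20) at 12.5 mg/kg ip every other day, alone or combined. Body and organ weights were recorded.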

Series [2] relates to T47D. Put plainly: Antiproliferative activity against human T47D cells at 10 uM incubated for 1 week in presence of JMJD6 inhibitor by CellTiter 96 Aqueous One Solution based assay. It counts as functional, cell-based. The following applies: time 1.0 weeks.
A short description of series [3]: Downregulation of c-Myc protein expression in human MDA-MB-231 cells assessed as fold change in remaining c-Myc level at 10 uM incubated for 24 hrs by immunoblotting analysis (reference value: 1). Format: functional. In a few lines: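 Cells (MCF7 or MDA-MB-231 in DMEM, 10% FBS, 37 °C, 5% CO2) are treated with peptide for 24 h. Lysates are taken in Tris/NaCl/EDTA/1% Triton buffer and run on 10% SDS-PAGE. Immunoblots are normalised to β-actin loading control; three repeats.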

Series [4] in a line: Toxicity in BALB/c mouse xenografted with human MCF7 cells assessed as change in liver weight at 12.5 mg/kg, ip administered every 2 days in presence of 50 mg/kg JQ1. The following applies: in vivo, 48 h. It counts as organism-based.
Series [5] deals with MCF7. Briefly: Inhibition of cell migration in human MCF7 cells at 10 uM incubated for 24 hrs in presence of 5 uM JQ1 by inverted microscopic assay. It counts as functional, cell-based. The procedure, abridged:
(§1)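 Cells are seeded at 5 × 10^5/well and scratched at 80–90% confluence. They are kept in serum-free medium with peptide (10 μM); partner agents are JQ1 5 μM, iJMJD6 10 μM, or ICI 2.5 μM. Wound area is imaged by inverted microscope at 0 and 12 or 24 h. Wound closure % = (A0−A1)/A0 × 100. Three biological repeats.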

Another series has as its system MDA-MB-231. Briefly: Antitumor activity against human MDA-MB-231 cells xenografted in BALB/c nude mouse assessed as reduction in tumor volume at 12.5 mg/kg, ip administered every 2 days in presence of 50 mg/kg JQ1. Format: functional, organism-based. The procedure, abridged: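 Female BALB/c nude mice given 5 × 10^6 cells sc (MCF7 mice with E2 10^-2 M every 2 days), randomised at ~50 mm3. Peptide 12.5 mg/kg ip (saline) every 2 days, plus JQ1 50 mg/kg ip (DMSO/10% HPBCD 1:10) every 2 days or iJMJD6 12.5 mg/kg ip (DMSO/PBS 1:20). Caliper volume every 2 days; tumours weighed at the end.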

Series [6] has as its system MCF7. Briefly: Inhibition of colony formation in human MCF7 cells at 10 uM incubated for 2 weeks in presence of fulvestrant by crystal violet staining based assay. Format: functional, cell-based. In a few lines: (§2)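 Cells are seeded at 1 × 10^3/well and treated with peptide (10 μM) for 2 weeks, alone or with JQ1 5 μM, iJMJD6 10 μM, ICI 2.5 μM, or tamoxifen 3 μM (tamoxifen-resistant lines). Colonies are stained with crystal violet, dissolved in 10% acetic acid, and read at 590 nm. Three biological repeats.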

Series [7] has as its system MCF7. Briefly: Inhibition of colony formation in human MCF7 cells at 10 uM incubated for 2 weeks in presence of tamoxifen by crystal violet staining based assay. It counts as functional, cell-based. In a few lines: as §2
Series [8] has as its system T47D. Briefly: Inhibition of colony formation in human T47D cells at 10 uM incubated for 2 weeks in presence of fulvestrant by crystal violet staining based assay. Format: functional, cell-based. The procedure, abridged: as §2
Series [9] relates to MCF7. Briefly: Antitumor activity against human MCF7 cells xenografted in BALB/c nude mouse assessed as reduction in tumor growth at 25 mg/kg, ip administered every 2 days. Format: functional, organism-based. In a few lines:
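Female BALB/c nude mice, 4–6 wk, given 5 × 10^6 cells in PBS subcutaneously; MCF7 mice also had E2 (10^-2 M) brushed on the neck every 2 days. Randomised at ~50 mm3. Peptide in 0.9% saline, 25 mg/kg ip every 2 days. Caliper volume (1/2 × L × W²) every 2 days.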

For series [10], the system named is T47D. Put plainly: Antiproliferative activity against human T47D cells at 10 uM incubated for 1 week in presence of tamoxifen by CellTiter 96 Aqueous One Solution based assay. It counts as functional, cell-based. The following applies: time 1.0 weeks. In a few lines: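 Tamoxifen-resistant MCF7 or T47D cells treated with peptide (10 μM) or tamoxifen (3 μM), alone or combined. Viability read by MTS reagent, 1 h at 37 °C, A490.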

Series [11] is described as follows: Downregulation of JMJD6 protein expression in BALB/c mouse tumor xenografted with human MCF7 cells assessed as fold change in remaining JMJD6 level at 25 mg/kg, ip administered every 2 days by immunoblotting analysis. Format: functional. The procedure, abridged:
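Tumours taken from xenograft mice dosed with peptide at 25 mg/kg ip every 2 days. […] Three repeats.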

Series [12] can be described thus: Downregulation of JMJD6 protein expression in human MCF7 cells assessed as fold change in remaining JMJD6 level at 10 uM incubated for 24 hrs by immunoblotting analysis (reference value: 1). It counts as functional. The procedure, abridged: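 Cells treated with peptide (10 μM) for 24 h. Lysates in Tris/NaCl/EDTA/1% Triton X-100, run on 10% SDS-PAGE and immunoblotted with ECL detection. β-actin as loading control. Three repeats, quantified against untreated cells.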

For the next series, the system named is Mus musculus. Put plainly: Downregulation of c-Myc mRNA expression in BALB/c mouse tumor xenografted with human MCF7 cells at 25 mg/kg, ip administered every 2 days by RT-qPCR analysis. Format: functional, organism-based. In a few lines:
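Female BALB/c nude mice (4–6 weeks) implanted subcutaneously with 5 × 10^6 cells in PBS. For MCF7 grafts, estrogen (E2, 10–2 M) is brushed on every 2 days. Treatment starts at ~50 mm3 after randomization, with peptide in normal saline ip every 2 days. Tumour mRNA is measured by RT-qPCR.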

Series [13] has as its system MCF7. Put plainly: Antitumor activity against human MCF7 cells xenografted in BALB/c nude mouse assessed as reduction in tumor volume at 12.5 mg/kg, ip administered every 2 days in presence of 2.5 mg/kg fulvestrant. Format: functional, organism-based. In a few lines:
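MCF7 xenografts in female BALB/c nude mice on E2 (10^-2 M, every 2 days), randomised at ~50 mm3. Peptide 12.5 mg/kg ip every 2 days with fulvestrant 2.5 mg/kg sc (DMSO/corn oil 1:10) every 6 days. Caliper volume (1/2 × L × W²); tumours weighed at the end.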

Series [14] concerns T47D. Put plainly: Inhibition of cell migration in human T47D cells at 10 uM incubated for 24 hrs in presence of JMJD6 inhibitor by inverted microscopic analysis. Format: functional, cell-based. In a few lines: as §1
The nature of series [15]: Toxicity in BALB/c mouse xenografted with human MDA-MB-231 cells assessed as change in lung morphology at 12.5 mg/kg, ip administered every 2 days in presence of 50 mg/kg JQ1. The following applies: in vivo, 48 h. Format: organism-based. In a few lines:
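Female BALB/c nude mice (4–6 weeks) carried sc MDA-MB-231 xenografts (5 × 10^6 cells) and were randomized at about 50 mm3. Peptide (12.5 mg/kg ip in saline) and JQ1 (50 mg/kg ip, DMSO/10% HPBCD 1:10) were given every 2 days, alone or combined. Body weight was recorded, and heart, liver, spleen, lung and kidney morphology and weight were assessed.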

`CC[C@H](C)[C@H](NC(=O)[C@H](Cc1ccc(O)cc1)NC(=O)[C@@H]1C[C@@H](O)CN1C(=O)[C@H](C)NC(=O)[C@@H](NC(=O)CCCCCNC(=O)[C@H](CCC(=O)O)NC(=O)CNC(=O)[C@H](CS)NC(=O)[C@H](CCCCN)NC(=O)[C@H](Cc1ccccc1)NC(=O)[C@H](CCCCN)NC(=O)[C@H](CCC(N)=O)NC(=O)[C@H](CC(N)=O)NC(=O)[C@H](CCCNC(=N)N)NC(=O)[C@H](CCCNC(=N)N)NC(=O)[C@H](CCCNC(=N)N)NC(=O)[C@H](CCCNC(=N)N)NC(=O)[C@H](CCC(N)=O)NC(=O)[C@H](CCCNC(=N)N)NC(=O)[C@H](CCCNC(=N)N)NC(=O)[C@H](CCCCN)NC(=O)[C@H](CCCCN)NC(=O)[C@H](CCCNC(=N)N)NC(=O)CNC(=O)[C@@H](N)Cc1ccc(O)cc1)[C@@H](C)CC)C(=O)O` (H-YGRKKRRQRRRRNQKFKCGE[Ahx]IA[Hyp]YI-OH): the Activity result in series [1], in series [4] and in series [15] was “Non-Toxic” throughout. Besides, the outcome in the series on T47D [2], in the series with MDA-MB-231, with MCF7 [9], in the series on T47D [10], in the series with Mus musculus and in the series with MCF7 [13] was Active. The figures for the “fold change (FC)” value in series [3], in series [11] and in series [12] were 0.85, 0.4 and 0.5, respectively. Moreover, the inhibition result in the series on MCF7 [5], in the series with MCF7 [6], with MCF7 [7], in the series with T47D [8] and in the series on T47D [14] was “Active” each time.
With H-YGRKKRRQRRRRNQKFKCGE-OH, the Activity result in [1], in series [4] and in series [15] was “Non-Toxic” throughout. Moreover, the outcome in the series with T47D [2], in the series on MDA-MB-231, in the series on MCF7 [9], in the series on T47D [10], in the series on Mus musculus and with MCF7 [13] was Active. The “fold change (FC)” value in series [3] is 0.77; in series [11], 0.71; in [12], 0.91. Besides, the inhibition entry in the series with MCF7 [5], with MCF7 [6], with MCF7 [7], in the series on T47D [8] and with T47D [14] was “Active” each time.
